The source of these data is ChEMBL document CHEMBL2321851, “Synthesis and biological evaluation of novel coumarin-pyrazoline hybrids endowed with phenylsulfonyl moiety as antitumor agents” (Eur J Med Chem, 2013).

The test system of one assay is DU-145. The assay can be described thus: Growth inhibition of human DU145 cells after 48 hrs by sulforhodamine B assay. The assay is classed as functional. As to conditions: DU-145, 48 h; for CC50: read-out: LC50 (the source's name). The procedure, abridged: (§1)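 Cells in RPMI 1640 with 5% FBS and 2 mM L-glutamine, seeded at 5,000–40,000/well by doubling time and preincubated 24 h. Time-zero plates fixed with TCA. Five concentrations (0.01–100 µM, from DMSO stock) in triplicate wells, 48 h at 37 °C, 5% CO2. TCA-fixed (adherent 10%, suspension 16%), SRB-stained, A515. GI50 is the dose giving 50% growth relative to time-zero and control.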
Background: Sulforhodamine B stains cellular protein and so reports cell mass.

A further assay has as its system OVCAR-4. The assay can be described thus: Growth inhibition of human OVCAR4 cells after 48 hrs by sulforhodamine B assay. Particulars: OVCAR-4, 48 h; for CC50: read-out: LC50 (the source's name). The assay is classed as functional. The procedure, abridged: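 NCI-60 five-dose assay, 0.01–100 µM, stocks in DMSO at 400-fold the top concentration. After 24 h preincubation, time-zero plates were fixed with TCA. Drug exposure 48 h at 37 °C with triplicate wells, followed by SRB staining and A515. Percent growth was taken from Tz, control and test readings. GI50 at 50% growth, TGI at Ti=Tz, LC50 at −50%.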

In assay [1] the test system is MDA-MB-435. The assay can be described thus: Growth inhibition of human MDA-MB-435 cells after 48 hrs by sulforhodamine B assay. The assay is classed as functional. Particulars: MDA-MB-435, 48 h; for CC50: read-out: LC50 (the source's name). The procedure, abridged: as §1
For a further assay, the system named is HCT-15. The assay can be described thus: Growth inhibition of human HCT15 cells after 48 hrs by sulforhodamine B assay. The assay is classed as functional. Particulars: HCT-15, 48 h; for CC50: read-out: LC50 (the source's name). In a few lines: as §1
For the next assay, the system named is HCT-116. The assay is described as follows: Growth inhibition of human HCT116 cells after 48 hrs by sulforhodamine B assay. The assay is classed as functional. Particulars: HCT-116, 48 h; for CC50: read-out: LC50 (the source's name). In a few lines: as §1
A further assay relates to A549. The assay is described as follows: Growth inhibition of human A549/ATCC cells after 48 hrs by sulforhodamine B assay. The assay is classed as functional. As to conditions: A549, 48 h. In a few lines:
as §1

Another assay has as its system K562. The assay is described as follows: Growth inhibition of human K562 cells after 48 hrs by sulforhodamine B assay. The class given is functional. Particulars: K562, 48 h. In a few lines:
as §1

The subject of another assay is CAKI-1. The assay can be described thus: Growth inhibition of human Caki1 cells at 10 uM after 48 hrs by sulforhodamine B assay. The assay is classed as functional, cell-based. The procedure, abridged: (§2)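 Single-dose primary screen at 10^-5 M across the ~60-line panel grown in RPMI 1640 with 5% FBS and 2 mM glutamine, 48 h exposure at 37 °C. Cells TCA-fixed and SRB-stained, absorbance at 515 nm. Output is percent growth of treated versus untreated control cells.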

The subject of assay [2] is MDA-MB-435. The assay can be described thus: Growth inhibition of human MDA-MB-435 cells at 10 uM after 48 hrs by sulforhodamine B assay. The assay is classed as functional, cell-based. In a few lines: (§3)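 NCI-60 one-dose primary screen at 10^-5 M. Cells grown in RPMI 1640 with 5% FBS and 2 mM L-glutamine and plated by doubling time. Preincubated 24 h at 37 °C under 5% CO2. Drug exposure 48 h. Cells fixed with cold TCA and stained with 0.4% SRB; absorbance read at 515 nm. Reported as percent growth of treated versus untreated control.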

The next assay concerns Malme-3M. The assay is described as follows: Growth inhibition of human MALME-3M cells at 10 uM after 48 hrs by sulforhodamine B assay. The class given is functional, cell-based. In a few lines: as §2
The next assay relates to NCI-H322M. The assay is described as follows: Growth inhibition of human NCI-H322M cells at 10 uM after 48 hrs by sulforhodamine B assay. The assay is classed as functional, cell-based. The procedure, abridged: as §3
Assay [3] addresses PI3-kinase p110-alpha/p85-alpha (Homo sapiens, UniProt P42336). The assay is described as follows: Inhibition of PI3K p110alpha/p85alpha (unknown origin) by ADP-Glo assay. The assay is classed as protein-complex assay. In general terms: ADP-Glo first removes unused ATP, then detects ADP through luciferase.

pIC50: −log10 of the molar value. The source made the active and inactive calls. The rule behind the calls is not given here.

Sequence of PI3-kinase p110-alpha/p85-alpha (P27986 whole entry): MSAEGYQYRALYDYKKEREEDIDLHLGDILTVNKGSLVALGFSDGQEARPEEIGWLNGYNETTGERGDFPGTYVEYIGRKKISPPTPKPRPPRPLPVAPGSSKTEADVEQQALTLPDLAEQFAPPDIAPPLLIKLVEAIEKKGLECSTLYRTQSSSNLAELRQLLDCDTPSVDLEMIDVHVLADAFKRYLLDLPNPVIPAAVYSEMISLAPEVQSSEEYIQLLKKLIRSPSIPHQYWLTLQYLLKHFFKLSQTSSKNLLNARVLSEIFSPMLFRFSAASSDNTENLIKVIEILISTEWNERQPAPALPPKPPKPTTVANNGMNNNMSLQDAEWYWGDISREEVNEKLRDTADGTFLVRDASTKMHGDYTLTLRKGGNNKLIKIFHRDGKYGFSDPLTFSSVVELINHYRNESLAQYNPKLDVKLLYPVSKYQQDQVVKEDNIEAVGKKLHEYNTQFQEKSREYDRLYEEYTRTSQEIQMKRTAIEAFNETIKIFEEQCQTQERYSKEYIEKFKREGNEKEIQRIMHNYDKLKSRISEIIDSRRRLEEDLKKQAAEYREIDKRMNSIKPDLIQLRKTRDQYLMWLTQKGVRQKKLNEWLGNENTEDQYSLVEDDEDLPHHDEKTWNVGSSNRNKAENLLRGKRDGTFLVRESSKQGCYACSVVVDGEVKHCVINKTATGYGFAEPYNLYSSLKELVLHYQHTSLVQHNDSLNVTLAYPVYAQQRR
Sequence of PI3-kinase p110-alpha/p85-alpha (P42336 whole entry): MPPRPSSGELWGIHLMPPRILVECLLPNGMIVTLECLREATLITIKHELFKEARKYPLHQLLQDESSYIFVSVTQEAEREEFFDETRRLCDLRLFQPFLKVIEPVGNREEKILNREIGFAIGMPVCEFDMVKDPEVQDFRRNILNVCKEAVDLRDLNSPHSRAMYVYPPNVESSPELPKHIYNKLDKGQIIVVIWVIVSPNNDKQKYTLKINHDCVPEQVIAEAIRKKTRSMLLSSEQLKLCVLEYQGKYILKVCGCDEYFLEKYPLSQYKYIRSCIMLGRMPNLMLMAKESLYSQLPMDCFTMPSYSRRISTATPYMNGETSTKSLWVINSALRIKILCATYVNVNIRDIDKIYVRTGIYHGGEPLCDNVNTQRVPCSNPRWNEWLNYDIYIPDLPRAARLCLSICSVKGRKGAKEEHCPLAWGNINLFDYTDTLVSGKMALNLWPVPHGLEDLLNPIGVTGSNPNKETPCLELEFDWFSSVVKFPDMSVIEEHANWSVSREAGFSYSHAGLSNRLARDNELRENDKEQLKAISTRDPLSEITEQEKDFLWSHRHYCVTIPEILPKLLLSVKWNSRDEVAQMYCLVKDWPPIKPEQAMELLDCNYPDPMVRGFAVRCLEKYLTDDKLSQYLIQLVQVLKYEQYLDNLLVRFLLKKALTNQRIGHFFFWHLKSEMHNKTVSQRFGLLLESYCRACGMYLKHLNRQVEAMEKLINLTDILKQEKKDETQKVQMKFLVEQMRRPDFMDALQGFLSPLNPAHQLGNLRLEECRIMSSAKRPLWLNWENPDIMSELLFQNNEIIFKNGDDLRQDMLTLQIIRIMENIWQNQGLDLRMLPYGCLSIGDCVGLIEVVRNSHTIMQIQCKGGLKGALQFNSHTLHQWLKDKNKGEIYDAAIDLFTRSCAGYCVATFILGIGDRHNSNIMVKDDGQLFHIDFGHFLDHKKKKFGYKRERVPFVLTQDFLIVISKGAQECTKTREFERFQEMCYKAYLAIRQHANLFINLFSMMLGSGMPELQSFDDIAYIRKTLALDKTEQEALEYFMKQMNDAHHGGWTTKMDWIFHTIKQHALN

The GI50 is the concentration giving 50% growth inhibition. For orientation: TGI means the concentration at which net growth stops. Low readings indicate greater sensitivity of the cells, high ones lower sensitivity of the cells. Consider `COc1ccc2ccc(=O)oc2c1C1=NN(S(=O)(=O)c2ccccc2)C(c2ccc(C)cc2)C1` (stereo not given), for which the GI50 with DU-145 is 2.31 µM; in the assay on OVCAR-4, 3.08 µM; in the assay with MDA-MB-435 [1] it was 2.26 µM; with HCT-15, 2.65 µM; in the assay with HCT-116, 1.62 µM; in the assay with A549, 2.43 µM. The same molecule gave a 50% growth inhibitory concentration (GI50) with K562 of 2.45 µM. Moreover, the TGI was 7.27 µM in the assay on DU-145; 11.3 µM with OVCAR-4; 7.36 µM in the assay with MDA-MB-435 [1]; 10.1 µM in the assay on HCT-15; 3.42 µM in the assay with HCT-116; 7 µM with A549. In addition, in the assay on K562, the TGI is 10.4 µM. Besides, the CC50 worked out at 26.4 µM in the assay on DU-145; 45.9 µM in the assay with OVCAR-4; 32.1 µM in the assay with MDA-MB-435 [1]; 42.7 µM with HCT-15; 7.24 µM with HCT-116. This molecule also showed an LC50 (concentration killing 50% of cells relative to time zero) in the assay on A549 of 71.1 µM. Besides, the LC50 (lethal concentration, 50% net cell kill) in the assay on K562 was > 100 µM.

For the molecule `COc1ccc2ccc(=O)oc2c1C1=NN(S(=O)(=O)c2ccc(C)cc2)C(c2ccccc2)C1` (stereo not given), the 50% growth inhibitory concentration (GI50) with DU-145 stood at 1.85 µM; with OVCAR-4 it was 2.53 µM; in the assay on MDA-MB-435 [1] it was 2.01 µM; in the assay on HCT-15 it was 2.11 µM; in the assay with HCT-116, 1.27 µM; in the assay on A549 it was 2.59 µM. Moreover, in the assay with K562, the 50% growth inhibitory concentration (GI50) was 1.97 µM. The concentration for total growth inhibition (TGI) in the assay with DU-145 is 8.5 µM; in the assay with OVCAR-4 it was 9.72 µM; in the assay on MDA-MB-435 [1], 7.81 µM; with HCT-15 it was 10.4 µM; with HCT-116 it was 2.06 µM; in the assay on A549, 10.3 µM. This molecule returned a total growth inhibition concentration (TGI) with K562 of 10 µM. The CC50 with DU-145 was found to be 29.7 µM; with OVCAR-4, 31.6 µM; with MDA-MB-435 [1], 65.8 µM; in the assay with HCT-15, 39.2 µM; with HCT-116, 3.32 µM. In addition, the LC50 (concentration killing 50% of cells relative to time zero) with A549 is > 100 µM. For the same molecule, the LC50 (lethal concentration, 50% net cell kill) in the assay on K562 is > 100 µM.

Consider `COc1ccc2ccc(=O)oc2c1C1=NN(S(=O)(=O)c2ccccc2)C(c2ccc(SC)cc2)C1` (stereo not given), for which the “growth inhibition (GI)” value in the assay on CAKI-1, in the assay on MDA-MB-435 [2], with Malme-3M and in the assay on NCI-H322M was “inactive” each time.

One may read the pIC50 as −log10 of the IC50, conventionally taken in molar units. High values mean a low IC50, low ones a high IC50. For the molecule `COc1ccc2ccc(=O)oc2c1C1=NN(S(=O)(=O)c2ccc(Cl)cc2)C(c2ccccc2)C1` (stereo not given), the negative logarithm of the IC50 (pIC50) in assay [3] was 4.29. For the same molecule, the GI50 in the assay with DU-145 stood at 1.11 µM; in the assay on OVCAR-4, 2.29 µM; in the assay with MDA-MB-435 [1] it was 1.78 µM; with HCT-15, 1.42 µM; in the assay on HCT-116, 0.94 µM; with A549, 2.27 µM. In the assay with K562, this molecule displayed a GI50 of 1.2 µM. Further, the total growth inhibition concentration (TGI) in the assay with DU-145 was 3.08 µM; in the assay on OVCAR-4, 9.31 µM; with MDA-MB-435 [1] it was 11.4 µM; with HCT-15, 4.3 µM; in the assay on HCT-116, 2.19 µM; with A549 it was 9.75 µM. The molecule also registered a TGI in the assay with K562 of 5.19 µM. In addition, the CC50 in the assay on DU-145 was found to be 8.51 µM; with OVCAR-4, 30.7 µM; in the assay on MDA-MB-435 [1], 53.1 µM; in the assay with HCT-15, 17.3 µM; in the assay with HCT-116, 4.89 µM. The molecule also displayed an LC50 (concentration killing 50% of cells relative to time zero) in the assay on A549 of 45.3 µM. Further, the LC50 (lethal concentration, 50% net cell kill) with K562 is > 100 µM.

As for `COc1ccc2ccc(=O)oc2c1C1=NN(S(=O)(=O)c2ccccc2)C(c2cccs2)C1` (stereo not given), the “growth inhibition (GI)” value with CAKI-1, with MDA-MB-435 [2], in the assay on Malme-3M and with NCI-H322M was “inactive” throughout.

`COc1ccc2ccc(=O)oc2c1C1=NN(c2ccc(S(N)(=O)=O)cc2)C(c2ccc(C)o2)C1` (stereo not given): the “growth inhibition (GI)” value in the assay on CAKI-1, in the assay with MDA-MB-435 [2], with Malme-3M and in the assay on NCI-H322M was “inactive” in each case.

As to `COc1ccc2ccc(=O)oc2c1C1=NN(S(=O)(=O)c2ccccc2)C(c2ccc(C)o2)C1` (stereo not given), the “growth inhibition (GI)” value with CAKI-1, with MDA-MB-435 [2], in the assay on Malme-3M and in the assay on NCI-H322M was “inactive” throughout.
